In ChEMBL document CHEMBL4627246, “Pyroglutamide-Based P2X7 Receptor Antagonists Targeting Inflammatory Bowel Disease” (J Med Chem, 2020):
Calls of active or inactive are those of the source. Unless noted, the rule behind the calls is not given here.

How the values were obtained:
[1] = target: T1, P2X purinoceptor 7 (Homo sapiens) (UniProt Q99572); assay: Inhibition of human P2X7 expressed in human HEK293 cells assessed as reduction in BzATP-stimulated TO-PRO-3 incorporation at 10 uM preincubated with compound and TO-PRO-3 for 15 mins prior to BzATP addition and measured after 1 hr by Fluo-3AM dye based flow cytometry relative to control; assay type: cell-based
T1 sequence (whole entry): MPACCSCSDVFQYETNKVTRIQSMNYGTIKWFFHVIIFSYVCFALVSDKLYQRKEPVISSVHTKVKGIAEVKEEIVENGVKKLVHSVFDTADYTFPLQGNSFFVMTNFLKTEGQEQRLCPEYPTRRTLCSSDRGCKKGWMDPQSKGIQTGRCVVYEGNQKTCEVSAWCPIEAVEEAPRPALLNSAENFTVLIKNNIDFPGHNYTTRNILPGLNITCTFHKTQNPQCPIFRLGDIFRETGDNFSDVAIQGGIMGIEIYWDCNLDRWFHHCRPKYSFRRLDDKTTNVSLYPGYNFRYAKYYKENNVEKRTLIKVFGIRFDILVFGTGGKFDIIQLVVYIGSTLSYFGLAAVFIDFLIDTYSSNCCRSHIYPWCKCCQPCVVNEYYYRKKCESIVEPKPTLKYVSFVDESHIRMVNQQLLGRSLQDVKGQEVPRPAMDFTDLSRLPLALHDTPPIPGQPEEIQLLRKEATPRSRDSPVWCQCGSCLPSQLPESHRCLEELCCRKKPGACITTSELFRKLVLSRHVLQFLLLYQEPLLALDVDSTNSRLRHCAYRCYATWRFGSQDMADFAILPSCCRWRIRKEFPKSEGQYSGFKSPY
In short: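 HEK-293 cells overexpressing human P2RX7 loaded with Fluo-3 AM, then incubated with TO-PRO-3 (large pore uptake) and propidium iodide (viability) plus compound (10⁻⁵ M single point) for 15 min before BzATP 100 µM. After 1 h, flow cytometry; percentage of Fluo-3/TO-PRO-3 double-positive cells calculated. Mean of n ≥ 2 with positive control.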

[2] = Solubility of compound in saline at 1mg/ml; assay type: physicochemical; details: buffer
[3] = target: T2, P2X purinoceptor 1 (Homo sapiens) (UniProt P51575); assay: Antagonist activity at P2X1 receptor in human platelet assessed as inhibition of thrombin-induced platelet aggregation at 10 '-5 to 10^-6 mol/L pretreated with compound and LPS/BzATP for 10 mins followed by thrombin addition and measured for 8 mins by aggregometry analysis; assay type: cell-based
T2 sequence (whole entry): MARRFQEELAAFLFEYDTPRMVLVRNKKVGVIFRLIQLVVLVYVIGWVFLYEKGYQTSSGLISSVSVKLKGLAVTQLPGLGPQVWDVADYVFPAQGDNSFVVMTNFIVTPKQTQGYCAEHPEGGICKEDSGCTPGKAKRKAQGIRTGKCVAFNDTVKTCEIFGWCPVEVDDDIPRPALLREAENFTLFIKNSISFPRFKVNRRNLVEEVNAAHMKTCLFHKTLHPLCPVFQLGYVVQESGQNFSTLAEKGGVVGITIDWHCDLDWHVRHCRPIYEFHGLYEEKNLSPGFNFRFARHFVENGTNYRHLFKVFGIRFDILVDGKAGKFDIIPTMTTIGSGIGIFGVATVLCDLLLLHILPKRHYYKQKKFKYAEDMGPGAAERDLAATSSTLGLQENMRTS

[4] = Metabolic stability in human liver microsomes assessed as half life at 0.2 mg/ml incubated for 60 mins by UPLC/MS-MS analysis; assay type: ADME, Microsome
[5] = Metabolic stability in human liver microsomes assessed as intrinsic clearance at 0.2 mg/ml incubated for 60 mins by UPLC/MS-MS analysis; assay type: ADME, Microsome; details: read-out: CLH
[6] = target: T1, P2X purinoceptor 7 (Homo sapiens); assay: Antagonist activity at P2X7R in human THP1 cells assessed as inhibition of LPS and BzATP-induced ROS production at 10^-5 mol/L pretreated with compound followed by LPS/BzATP addition and measured up to 5 hrs by kinetic chemiluminescence based fluorometric analysis; assay type: cell-based; details: THP-1
In short: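 PMA-differentiated THP-1 macrophages (10^5 cells) in RPMI 1640 + 10% FBS pretreated with antagonist at 10^-5 mol/L, then LPS 10 μmol/L plus BzATP 70 μmol/L at 37 °C, 5% CO2; horseradish peroxidase (50 μg/mL) and luminol (50 μM) mixture added, chemiluminescence read on a fluorometer; cell-free H2O2 serves as positive control.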

P2X purinoceptor 7 = target: T3, P2X purinoceptor 7 (Homo sapiens, UniProt Q99572); assay: Displacement of [3H]-A804598 from human P2X7 expressed in human HEK293 cell membrane incubated for 1 hr by microplate scintillation counting method; assay type: cell membranes
T3 sequence (Q99572 whole entry): T1 sequence (whole entry)

[7] = target: T1, P2X purinoceptor 7 (Homo sapiens); assay: Antagonist activity at P2X7 receptor in human THP-1 cells assessed as inhibition of LPS and BzATP-induced IL-1beta production at 10^-5 mol/L pretreated with compound followed by LPS/BzATP addition and measured after 2 to 6 hrs by ELISA; assay type: cell-based
In short: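 THP-1 monocytes grown in RPMI 1640 + 10% FCS, differentiated to macrophages with PMA (100nM); 10^6 cells pretreated with antagonist at 10^-5 mol/L, then exposed to LPS 10 μmol/L plus BzATP 70 μmol/L at 37 °C, 5% CO2; IL1β quantified by ELISA in samples at 2, 4 and 6 h; mean ± SD, significance P<0.05.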

HEK293 = assay: Cytotoxicity against human HEK293 cells assessed as reduction in cell viability at 10^-5 mol/L incubated for 72 hrs; assay type: cell-based; details: hek293, 72 h, 10 µM
In short: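 Wild-type and P2RX7-transfected HEK293 cells exposed to compound for 72 hours; viability compared against untreated control.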

[8] = Drug metabolism in mouse measured after 40 mins; assay type: ADME; details: read-out: Drug metabolism
[9] = target: T1, P2X purinoceptor 7 (Homo sapiens); assay: Antagonist activity at P2X7 receptor in human THP-1 cells assessed as inhibition of LPS and BzATP-induced IL-1beta production at 10^-6 mol/L pretreated with compound followed by LPS/BzATP addition and measured after 2 to 6 hrs by ELISA; assay type: cell-based; details: TDE = time-dependent effect
In short: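 PMA (100nM)-differentiated THP-1 macrophages (RPMI 1640, 10% FCS), 10^6 cells, pretreated with antagonist at […], then challenged with LPS 10 μmol/L and BzATP 70 μmol/L at 37 °C, 5% CO2; IL1β measured by ELISA, including the 6 h point; mean ± SD, P<0.05 significant.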

[10] = target: T1, P2X purinoceptor 7 (Homo sapiens); assay: Antagonist activity at P2X7R in human THP1 cells assessed as inhibition of LPS and BzATP-induced IL-1beta expression by measuring increase in proIL-1beta expression in cell supernatant extract at 10^-6 mol/L pretreated with compound followed by LPS/BzATP addition and measured after 6 hrs by Western blot analysis; assay type: cell-based; details: THP-1
[11] = target: T1, P2X purinoceptor 7 (Homo sapiens); assay: Antagonist activity at P2X7R in human THP1 cells assessed as inhibition of LPS and BzATP-induced mature form of IL-1beta expression in cells supernatant at 10^-6 mol/L pretreated with compound followed by LPS/BzATP addition and measured after 2 to 6 hrs by Western blot analysis; assay type: cell-based; details: THP-1
[12] = Metabolic stability in human hepatocytes; assay type: ADME, cell-based, Hepatocyte

## COc1ccc(NC(=O)[C@@H]2CCC(=O)N2)cc1OC
[1]
  inhibition: inactive

## COc1cc(CNC(=O)[C@@H]2CCC(=O)N2)cc(OC)c1OC
[1]
  inhibition: inactive

## COc1ccc(CN2C(=O)CC[C@H]2C(=O)NCCc2ccccc2)cc1
[1]
  inhibition: 0%

## CN(C)/C=C1\C[C@H]2C(=O)N(/C(=C/N(C)C)c3ccncc3)C(N(C)C)N2C1=O (stereo partly drawn)
[1]
  inhibition: 0%

## O=C(NCc1ccccc1Cl)[C@@H]1CCC(=O)N1Cc1ccccc1
[1]
  inhibition: 0%

## COc1ccc(CNC(=O)[C@@H]2CCC(=O)N2Cc2ccc(Cl)cc2Cl)c(OC)c1
[1]
  inhibition: 0%

## C[n+]1ccccc1C(=O)NCc1ccc(Cl)cc1Cl.[I-]
[1]
  inhibition: 0%

## O=C(NCc1ccccc1Cl)[C@@H]1CCC(=O)N1Cc1ccc(Cl)cc1
[1]
  inhibition: 0%

## O=C(NCc1ccc(Cl)cc1Cl)[C@@H]1CCC(=O)N1C(c1ccc(Cl)cc1)c1ccc(Cl)cc1
[1]
  inhibition: 0%

## COC(=O)[C@@H]1C/C(=C\NCc2ccc(Cl)cc2Cl)C(=O)N1C(=O)OC
[1]
  inhibition: 99%

## O=C(NCc1ccccc1Cl)[C@@H]1CCC(=O)N1Cc1ccccc1Cl
[1]
  inhibition: 0%

## CN1C(=O)CC[C@H]1C(=O)NCc1cc(C(F)(F)F)ccc1Cl
[1]
  inhibition: 0%

## COc1ccc(CN2C(=O)[C@@H]3C/C(=C\N(C)C)C(=O)N3C2N(C)C)c(OC)c1 (stereo partly drawn)
[1]
  inhibition: 0%

## O=C(NCc1ccc(Cl)cc1Cl)[C@@H]1COC(=O)N1c1cccs1
[2]
  solubility: Insoluble
[3]
  Activity: inactive
[1]
  inhibition: 80%
[4]
  half-life: 1.4 min
[5]
  microsomal CLint: 663 µL/min/mg
[6]
  inhibition: Active
P2X purinoceptor 7
  IC50: 15100 nM
  Ki: 3110 nM
[7]
  inhibition: Active
HEK293
  Activity: Non-Toxic
[8]
  metabolised at 40 min: 100%
[9]
  inhibition: Tde

## O=C(NCc1ccc(Cl)cc1Cl)[C@@H]1CCC(=O)N1c1ccsc1
[10]
  inhibition: Active
[2]
  solubility: Insoluble
[3]
  Activity: inactive
[1]
  inhibition: 78%
[4]
  half-life: 2.5 min
[5]
  microsomal CLint: 762 µL/min/mg
[6]
  inhibition: Active
P2X purinoceptor 7
  IC50: 1250 nM
  Ki: 256 nM
[11]
  inhibition: Active
[7]
  inhibition: Active
HEK293
  Activity: Non-Toxic
[8]
  metabolised at 40 min: 99.9%
[9]
  inhibition: Tde
[12]
  Stability: Unstable

## O=C(NCc1ccc(Cl)cc1Cl)[C@@H]1CCC(=O)N1c1nccs1
[2]
  solubility: Insoluble
[3]
  Activity: inactive
[1]
  inhibition: 83%
[4]
  half-life: 7.5 min
[5]
  microsomal CLint: 253 µL/min/mg
[6]
  inhibition: Active
P2X purinoceptor 7
  IC50: 2380 nM
  Ki: 489 nM
[7]
  inhibition: Active
HEK293
  Activity: Non-Toxic
[8]
  metabolised at 40 min: 93%
[9]
  inhibition: Tde
[12]
  Stability: Unstable

## O=C(NCc1ccccc1)[C@@H]1CCC(=O)N1Cc1ccc(Cl)cc1Cl
[1]
  inhibition: 0%

## O=C(NCc1ccc(Cl)cc1Cl)[C@@H]1CCC(=O)N1c1ccccc1
[1]
  inhibition: 50%
[12]
  Stability: Unstable

## CN(Cc1ccccc1)C(=O)[C@@H]1CCC(=O)N1Cc1ccc(Cl)cc1Cl
[1]
  inhibition: 0%

## O=C(NCc1ccc(Cl)cc1Cl)[C@@H]1CCC(=O)N1c1cscn1
[2]
  solubility: Insoluble
[3]
  Activity: inactive
[1]
  inhibition: 98%
[4]
  half-life: 4.8 min
[5]
  microsomal CLint: 379 µL/min/mg
[6]
  inhibition: Active
P2X purinoceptor 7
  IC50: 384 nM
  Ki: 78 nM
[7]
  inhibition: Active
HEK293
  Activity: Non-Toxic
[8]
  metabolised at 40 min: 98%
[9]
  inhibition: Tde
[12]
  Stability: Unstable

## CN(C)C(=O)[C@@H]1CCC(=O)N1
[1]
  inhibition: inactive

## O=C(NCc1ccc(Cl)cc1Cl)[C@@H]1CCC(=O)N1Cc1ccc(Cl)cc1
[1]
  inhibition: 0%

## O=C(NCc1ccc(Cl)cc1Cl)[C@@H]1CCC(=O)N1c1ccc(Cl)cc1
[1]
  inhibition: 0%
